In the library only some 1.6% were active in any assay of this set; here they are far more common.
PPC-1+TRAIL kill: compounds killing PPC-1 cancer cells with TRAIL present, primary screen, TRAIL potentiator project, ATPLite luminescence, uHTS; PPC-1 cells + TRAIL, ATPLite viability luminescence; cell killing (% activity), % at 4 µM or 5 µM; 220,000 compounds, 0.41% hits; AID 1443, 2008;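 active = cell killing above 50% in the first pass at 4 µM, then a duplicate retest at 5 µM averaging 50% or more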;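 also: plate controls were cells with TRAIL plus DMSO for no effect and medium-only wells lacking cells for full effect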
FLuc inh counter: firefly luciferase enzyme inhibitors, primary screen, artefact control for luciferase-based inhibitor screens, biochemical, luminescence, ATPLite | 200,000 compounds, 1.5% hits | inhibition, % at 10 µM | Luciferin 4-monooxygenase (Photinus pyralis), P08659 | 10 min;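 active = inhibition above about 50% when tested at 10 µM, limit read from the data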
Target sequence (P08659 whole entry, looked up): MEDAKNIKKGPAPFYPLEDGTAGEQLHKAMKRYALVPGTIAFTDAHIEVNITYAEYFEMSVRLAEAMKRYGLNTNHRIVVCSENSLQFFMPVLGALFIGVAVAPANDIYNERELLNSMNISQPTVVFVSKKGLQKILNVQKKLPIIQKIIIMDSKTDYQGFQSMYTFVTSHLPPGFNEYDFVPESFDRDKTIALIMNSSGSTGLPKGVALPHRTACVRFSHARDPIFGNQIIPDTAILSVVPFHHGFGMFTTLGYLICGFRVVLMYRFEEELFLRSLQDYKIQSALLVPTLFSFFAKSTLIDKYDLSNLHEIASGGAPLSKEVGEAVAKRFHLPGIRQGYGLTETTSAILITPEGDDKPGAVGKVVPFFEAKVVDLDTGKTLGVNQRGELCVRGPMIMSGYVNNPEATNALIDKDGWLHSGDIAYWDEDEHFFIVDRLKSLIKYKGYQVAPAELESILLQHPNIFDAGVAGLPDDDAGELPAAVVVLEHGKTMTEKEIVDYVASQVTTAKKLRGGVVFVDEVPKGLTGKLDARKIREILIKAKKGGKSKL
C8 TRAIL sens: viability loss with TRAIL in NB7+C8 cells, primary screen, TRAIL sensitizer project, cell-based, ATPlite luminescence. inhibition (viability loss, TRAIL sensitization), % at 10 µM. 360,000 compounds, 1% hits;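 active = compounds causing at least 50% loss of cell viability in the single-dose screen, relative to plate controls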
FLuc act counter: FLuc activators, initial screening, artefact control for FLuc-dependent activation tests, biochemical, ATPlite luminescence; Luciferin 4-monooxygenase (Photinus pyralis), P08659; ATPlite luciferase biochemical, 10 min; 0 = ATP-free wells, 1 = DMSO control; activation factor at 10 µM; 200,000 tested, under 10 active; AID 1027, 2008;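 active = luciferase activation factor, scaled between plate controls, of at least 2 with compound at 10 µM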
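Material: luciferase plus luciferin reagent, cell-free. Medium: PBS buffer for ATP. Also added: ATP substrate, dispensed from a 10.24 µM working solution in PBS. Doses: test compounds dosed from 2 mM stocks in 100% DMSO. Incubation: 10 min post-reagent at room temperature. Technique: light output (luminescence). Read-out basis: luminescence gain marking luciferase activators.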
* hit, by the source's call; / = no result given.

SMILES	PPC-1+TRAIL kill	FLuc inh counter	C8 TRAIL sens	FLuc act counter
CCC(C)(C)c1ccc(OCCCC[n+]2ccccc2)c(C(C)(C)CC)c1	51*	-8	15	1.1
C=CCN(CC=C)c1cnn(-c2nc3ccccc3[nH]2)c(=O)c1Cl	16	51*	66*	0.5
CCC(c1nc2ccccc2[nH]1)n1c(-c2ccc3ccccc3c2)nc2ccccc21 (configuration not stated)	/	/	-2	/
O=C(COC(=O)C(O)c1ccccc1)c1ccc2c(c1)OCCO2 (configuration not stated)	6	84*	-3	0.2
CC(C)(C)c1ccc(/C=C2\SC(=O)N(CCNC(=O)c3cccc(S(=O)(=O)N4CCOCC4)c3)C2=O)cc1	15	69*	58*	0.3
COC(=O)c1c(NC(=O)c2nc3ccccc3s2)sc2c1CC(C)(C)NC2(C)C	19	-7	86*	1.1
COc1cc(/C=N/Nc2nc3ccccc3[nH]2)ccc1O	4	55*	7	0.5
C(=NNc1ccc2ccccc2n1)c1ccccn1	/	/	87*	/
COc1cc(CNc2ccc(N3CCCC3)cc2)ccc1OCc1ccccc1F	0	57*	30	0.4
C[C@H]1CN([C@@H](C)CO)S(=O)(=O)c2ccc(Br)cc2O[C@@H]1CN(C)C(=O)C1CCOCC1	/	/	0	/
O=C(Nc1ccc2c(c1)OCCO2)C(=O)c1c[nH]c2ccccc12	/	/	82*	/
CCN1CCN(Cc2ccc(NC(=O)Nc3ccccc3)cc2)CC1	36	64*	36	0.4
O=C(Nc1sc2c(c1C(=O)O)CCCCC2)c1cccs1	49	84*	22	0.2
CCCCCCNC(=O)CNC(=S)N(Cc1cccs1)C1CCCCC1	/	/	6	/
O=C(Nc1cccc(/C=C/c2nc3ccccc3c(=O)[nH]2)c1)c1ccccc1Cl	17	/	24	/
Cc1cc(N/C=C/C(=O)c2cccs2)ccc1F	9	80*	45	0.2
O=[N+]([O-])c1ccc(CSc2nc3ccccc3[nH]2)cc1	15	65*	20	0.4
COc1ccc([N+](=O)[O-])cc1N(CC(=O)NCCCOC(C)C)S(C)(=O)=O	2	-4	-6	1
Cc1ccc(C(=O)O)cc1N1C(=O)c2cccc3c([N+](=O)[O-])ccc(c23)C1=O	/	/	17	/
c1ccc(-c2nn3c(C4CCCCC4)nnc3s2)nc1	-7	-4	0	1
COC(=O)C[C@@H]1OC[C@H](C)N1S(=O)(=O)c1ccc(C)cc1	/	/	5	/
COc1ccc(C=NNC(=O)c2cc(C)oc2C)cc1O	/	/	40	/
O=C(COC(=O)c1ccc(Cl)nc1)c1ccc2c(c1)OCCO2	20	88*	12	0.1
COC(=O)[C@@]1(C(C)C)N=C(c2cc(OC)c(OC)c(OC)c2)[C@]2(O1)C(=O)N(C)c1ccccc12	/	/	-11	/
O=C(NC1=NCCS1)c1ccc(Cl)cc1	/	/	7	/
SMILES	PPC-1+TRAIL kill	FLuc inh counter	C8 TRAIL sens	FLuc act counter
Cc1ccccc1CCNC(=O)Cn1ccc2cc(S(=O)(=O)N3CCCC3)ccc21	/	/	-3	/
C[N+](C)(C)CCC(=O)N1C/C(=C/c2ccccc2)C(=O)/C(=C\c2ccccc2)C1	/	/	-5	/
CCN1C(=O)[C@H]2[C@@H](c3ccc(-c4ccc(F)cc4)c(OC)c3)N[C@@](Cc3ccccc3)(C(=O)OC)[C@H]2C1=O	/	/	5	/
CN(C)S(=O)(=O)c1cccc(C(=O)OCC(=O)NC2CCCc3ccccc32)c1 (configuration not stated)	-3	57*	-5	0.4
COc1cc(C(=O)NCC(c2cccs2)N2CCOCC2)ccc1OCc1ccc(Cl)cc1 (configuration not stated)	/	/	-1	/
CCCC(=O)N1CCCC(c2cc(C(=O)NCc3ccc(F)cc3)no2)C1 (configuration not stated)	/	/	18	/
CCCN(CC(=O)Nc1ccccc1OC)C(=O)CC1CCCC1	/	/	-2	/
Nc1nc(-c2nc3ccccc3[nH]2)cs1	-16	63*	36	0.4
O=C(Cc1ccsc1-c1ccccc1)NO	7	-4	63*	1
C[C@@H]1CN([C@@H](C)CO)C(=O)CCCn2nncc2CO[C@H]1CN(C)C(=O)c1ccc2ccn(C)c2c1	/	/	-10	/
CN1COc2ccc3ccccc3c2C1	12	-2	0	1
O=C(/C=C/c1ccco1)Nc1ccccn1	29	69*	20	0.3
Cc1ccc(C(=O)COC(=O)c2ccc3c(c2)C(=O)N(c2cccc4ncccc24)C3=O)cc1	27	4	51*	1
O=c1c2c(nc3cc(-c4ccc(F)cc4)[nH]n13)CCCC2	43	68*	53*	0.3
CCOC(=O)COc1ccc2ccccc2c1/C=C/[N+](=O)[O-]	1	-4	-9	1
Cc1ccc(NC(=O)ON=C2CCCC2)cc1	-7	62*	8	0.4
CCN(CC)c1ccc(C(=O)OCc2cc(=O)oc3cc(O)ccc23)cc1	-24	-3	50*	1
Cc1ccc(C(=O)N/N=C/c2ccc3c(c2)OCO3)o1	15	69*	36	0.3
c1ccc(Nc2nc(-c3cccs3)cs2)nc1	13	68*	30	0.3
O=C(N/N=C/c1ccc[nH]1)c1c[nH]c2ccccc12	/	/	78*	/
CCCCn1c(N)c(N(C(=O)CSc2nnnn2-c2ccccc2C)C2CCCC2)c(=O)[nH]c1=O	/	/	-8	/
COc1ccc(-c2cc3c(=O)n(CC(=O)N4CCCCC4)ncn3n2)cc1	/	/	16	/
CC(=O)N1CCc2cc(S(=O)(=O)CCC(=O)N3CCN(c4cc(C)ccc4C)CC3)ccc21	/	/	3	/
O=C(Nc1ccc2c(c1)OCCO2)c1cccc(C(=O)Nc2ccc3c(c2)OCCO3)c1	/	/	16	/
C/C(=N\OCC(=O)Nc1ccccc1C(=O)O)c1cccs1	11	21	2	0.8
SMILES	PPC-1+TRAIL kill	FLuc inh counter	C8 TRAIL sens	FLuc act counter
COc1cccc(NC(=O)Nc2ccc3nc(C)c(C)nc3c2)c1	/	/	3	/
CN(C(=O)OC(C)(C)C)c1ccc(-c2nc3ccccc3s2)cc1	/	/	89*	/
CC(=O)NC(c1ccccc1)c1nc(-c2ccc(Cl)cc2)cs1 (configuration not stated)	/	/	8	/
C=CCn1c(C)cc(C(=O)COc2ncnc3sccc23)c1C	13	58*	38	0.4
Cc1ccc(-c2nc(-c3ccncc3)no2)c(Cl)c1	/	/	55*	/
C#Cc1ccccc1OCCCN1CCC(C(O)(c2ccccc2)c2ccccc2)CC1	/	/	93*	/
CC(C)c1ccc(-c2nnc(N)s2)cc1	58*	80*	58*	0.2
CN(C(=O)c1ccc(Cl)c([N+](=O)[O-])c1)C1(C)CCS(=O)(=O)C1 (configuration not stated)	/	/	-11	/
CCCN1C=CC(=C2C(=O)c3ccccc3C2=O)C=C1	26	97*	91*	0
CN(C(=O)CSc1nnc(Cc2cccs2)n1C1CC1)C1CCS(=O)(=O)C1 (configuration not stated)	/	/	-11	/
CNc1nc(-c2ccc3c(c2)CCN3C(=O)c2ccccc2F)cs1	25	65*	44	0.4
CCOc1ccc2nc(NC(=O)COC)sc2c1	26	31	8	0.7
CCOc1nc(-c2ccc(OC)cc2)ccc1-c1noc(-c2ccncc2)n1	-21	-2	-3	1

Compound activity (PubChem)
